Assay results from ChEMBL document CHEMBL1153177, “Exploring SAR features in diverse library of 4-cyanomethyl-pyrazole-3-carboxamides suitable for further elaborations as CB1 antagonists” (Bioorg Med Chem Lett, 2010).

How the values were obtained:
[1] = Octanol-water partition coefficient, log D of the compound; format: physicochemical
Cannabinoid receptor 1 [2] = biological target: T1, Cannabinoid receptor 1 (Homo sapiens, UniProt P21554); format: functional, cell-based, CHO-K1
Cannabinoid receptor 1 [3] = biological target: T1, Cannabinoid receptor 1; assay: Inverse agonist activity at human recombinant CB1 receptor expressed in CHO-K1 cells assessed as stimulation of GTPgammaS binding; format: functional, cell-based
Outline: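 Membranes came from CHO-K1 cells stably transfected with recombinant human CB1. Efficacy above 100% was taken as inverse agonist activity. IC50 values are the mean of at least two determinations.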

T1 sequence (P21554 whole entry): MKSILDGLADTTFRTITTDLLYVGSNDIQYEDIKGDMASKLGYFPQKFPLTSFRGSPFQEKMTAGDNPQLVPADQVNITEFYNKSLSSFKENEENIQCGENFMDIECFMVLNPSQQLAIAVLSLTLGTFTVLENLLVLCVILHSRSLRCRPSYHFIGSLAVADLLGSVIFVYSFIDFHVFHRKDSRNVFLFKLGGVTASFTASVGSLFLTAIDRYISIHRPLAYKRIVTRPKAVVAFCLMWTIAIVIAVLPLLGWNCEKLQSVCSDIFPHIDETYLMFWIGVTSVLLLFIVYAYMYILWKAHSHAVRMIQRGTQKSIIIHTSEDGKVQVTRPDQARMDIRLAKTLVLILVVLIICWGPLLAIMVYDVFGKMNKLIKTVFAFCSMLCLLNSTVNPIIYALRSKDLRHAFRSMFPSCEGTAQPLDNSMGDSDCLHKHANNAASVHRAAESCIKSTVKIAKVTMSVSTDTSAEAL

Row | Structure (SMILES) | logD [1] | IC50 (Cannabinoid receptor 1 [2]) | IC50 (Cannabinoid receptor 1 [3])
1 | N#CCc1c(C(=O)Nc2cnc3ccccc3c2)nn(-c2ccccc2Cl)c1-c1ccc(Cl)cc1 | 4 | 19 nM | 
2 | N#CCc1c(C(=O)NCCN2CCCCC2)nn(-c2ccccc2Cl)c1-c1ccc(Cl)cc1 | 2.9 | 1110 nM | 
3 | COC(=O)C(NC(=O)c1nn(-c2ccccc2Cl)c(-c2ccc(Cl)cc2)c1CC#N)C(C)C (stereo not drawn) |  | 7.3 nM | 
4 | N#CCc1c(C(=O)N2Cc3ccc(Br)cc3C2)nn(-c2ccccc2Cl)c1-c1ccc(Cl)cc1 |  | 0.22 nM | 
5 | Cc1cc(CNC(=O)c2nn(-c3ccccc3Cl)c(-c3ccc(Cl)cc3)c2CC#N)no1 |  | 15 nM | 
6 | N#CCc1c(C(=O)NC2CCc3ccccc32)nn(-c2ccccc2Cl)c1-c1ccc(Cl)cc1 (stereo not drawn) |  | 0.41 nM | 
7 | N#CCc1c(C(=O)N2CCCCC2c2ccc(F)cc2)nn(-c2ccccc2Cl)c1-c1ccc(Cl)cc1 (stereo not drawn) |  | 23 nM | 
8 | CCC(CC)NC(=O)c1nn(-c2ccccc2Cl)c(-c2ccc(Cl)cc2)c1CC#N |  | 5.8 nM | 
9 | N#CCc1c(C(=O)N2CCc3ccc(C(F)(F)F)cc3C2)nn(-c2ccccc2Cl)c1-c1ccc(Cl)cc1 |  | 2.1 nM | 
10 | N#CCc1c(C(=O)NCc2ccc(Br)cc2)nn(-c2ccccc2Cl)c1-c1ccc(Cl)cc1 | 4.4 | 5.8 nM | 1.2 nM
11 | N#CCc1c(C(=O)NCc2ccccc2F)nn(-c2ccccc2Cl)c1-c1ccc(Cl)cc1 | 4.1 | 4.1 nM | 
12 | N#CCc1c(C(=O)NC2CCCCCC2)nn(-c2ccccc2Cl)c1-c1ccc(Cl)cc1 |  | 0.49 nM | 
13 | N#CCc1c(C(=O)N[C@@H]2C[C@H]3CC[C@@H]2C3)nn(-c2ccccc2Cl)c1-c1ccc(Cl)cc1 |  | 2.2 nM | 
14 | N#CCc1c(C(=O)NCc2ccc(Cl)cc2Cl)nn(-c2ccccc2Cl)c1-c1ccc(Cl)cc1 | 4.6 | 1.6 nM | 
15 | COC(=O)C(Cc1ccccc1)NC(=O)c1nn(-c2ccccc2Cl)c(-c2ccc(Cl)cc2)c1CC#N (stereo not drawn) |  | 1.2 nM | 
16 | CC(C)C(NC(=O)c1nn(-c2ccccc2Cl)c(-c2ccc(Cl)cc2)c1CC#N)C(=O)O (stereo not drawn) |  | 6250 nM | 
17 | N#CCc1c(C(=O)NCc2ccc(Cl)cc2)nn(-c2ccccc2Cl)c1-c1ccc(Cl)cc1 | 4.4 | 1.2 nM | 
18 | N#CCc1c(C(=O)NCc2c(Cl)cccc2Cl)nn(-c2ccccc2Cl)c1-c1ccc(Cl)cc1 | 4.6 | 7 nM | 
19 | N#CCc1c(C(=O)N2CCC(c3ccc(F)cc3)CC2)nn(-c2ccccc2Cl)c1-c1ccc(Cl)cc1 |  | 1 nM | 
20 | N#CCc1c(C(=O)N2CCN(c3ncccn3)CC2)nn(-c2ccccc2Cl)c1-c1ccc(Cl)cc1 |  | 3.8 nM | 
21 | N#CCc1c(C(=O)NCc2ccc(F)c(Br)c2)nn(-c2ccccc2Cl)c1-c1ccc(Cl)cc1 | 4.4 | 0.7 nM | 
22 | N#CCc1c(C(=O)N2CCC(c3ccc(F)cc3)C2)nn(-c2ccccc2Cl)c1-c1ccc(Cl)cc1 (stereo not drawn) |  | 9.2 nM | 
23 | N#CCc1c(C(=O)NC(Cc2ccccc2)C(=O)O)nn(-c2ccccc2Cl)c1-c1ccc(Cl)cc1 (stereo not drawn) |  | 4450 nM | 
24 | N#CCc1c(C(=O)N2CCC(O)(Cc3ccccc3)CC2)nn(-c2ccccc2Cl)c1-c1ccc(Cl)cc1 |  | 3.4 nM | 
25 | N#CCc1c(C(=O)Nc2ccc(C(F)(F)F)nc2)nn(-c2ccccc2Cl)c1-c1ccc(Cl)cc1 |  | 14 nM | 
26 | N#CCc1ccc(NC(=O)c2nn(-c3ccccc3Cl)c(-c3ccc(Cl)cc3)c2CC#N)cc1 | 3.8 | 55 nM | 
27 | N#CCc1c(C(=O)NCCc2ccccc2)nn(-c2ccccc2Cl)c1-c1ccc(Cl)cc1 |  | 16 nM | 

Row | Structure (SMILES) | logD [1] | IC50 (Cannabinoid receptor 1 [2]) | IC50 (Cannabinoid receptor 1 [3])
28 | N#CCc1c(C(=O)N2CCCC2c2ccc(F)cc2)nn(-c2ccccc2Cl)c1-c1ccc(Cl)cc1 (stereo not drawn) |  | 27 nM | 
29 | N#CCc1c(C(=O)N2Cc3ccc(F)cc3C2)nn(-c2ccccc2Cl)c1-c1ccc(Cl)cc1 |  | 5.7 nM | 
30 | CN(Cc1ccc(F)cc1)C(=O)c1nn(-c2ccccc2Cl)c(-c2ccc(Cl)cc2)c1CC#N | 4.2 | 5.6 nM | 
31 | N#CCc1c(C(=O)NCc2ccc(F)cc2)nn(-c2ccccc2Cl)c1-c1ccc(Cl)cc1 | 4.1 | 2.1 nM | 
32 | N#CCc1c(C(=O)N2CCC(c3ccccc3C(=O)O)CC2)nn(-c2ccccc2Cl)c1-c1ccc(Cl)cc1 |  | 2810 nM | 
33 | N#CCc1c(C(=O)NN2CCCCC2)nn(-c2ccccc2Cl)c1-c1ccc(Cl)cc1 | 3.6 | 7.5 nM | 
34 | N#CCc1c(C(=O)N2CCC(O)(c3ccc(F)cc3)CC2)nn(-c2ccccc2Cl)c1-c1ccc(Cl)cc1 |  | 3 nM | 
35 | N#CCc1c(C(=O)Nc2cccnc2Cl)nn(-c2ccccc2Cl)c1-c1ccc(Cl)cc1 | 4.4 | 18 nM | 
36 | C[C@H]1CC[C@H](NC(=O)c2nn(-c3ccccc3Cl)c(-c3ccc(Cl)cc3)c2CC#N)CC1 |  | 1.6 nM | 
37 | CS(=O)(=O)C1CCN(C(=O)c2nn(-c3ccccc3Cl)c(-c3ccc(Cl)cc3)c2CC#N)CC1 |  | 17 nM | 
38 | N#CCc1c(C(=O)NCc2ccc(C#N)cc2)nn(-c2ccccc2Cl)c1-c1ccc(Cl)cc1 | 3.8 | 4.2 nM | 
39 | N#CCc1c(C(=O)NC2CCCCC2)nn(-c2ccccc2Cl)c1-c1ccc(Cl)cc1 | 3.5 | 1.9 nM | 
40 | N#CCc1c(C(=O)N2CCc3ccccc3C2)nn(-c2ccccc2Cl)c1-c1ccc(Cl)cc1 |  | 5.7 nM | 
41 | N#CCc1c(C(=O)NCc2cccc(Cl)c2)nn(-c2ccccc2Cl)c1-c1ccc(Cl)cc1 | 4.4 | 2.6 nM | 
42 | N#CCc1c(C(=O)Nc2cccnc2)nn(-c2ccccc2Cl)c1-c1ccc(Cl)cc1 | 3.3 | 57 nM | 
43 | N#CCc1c(C(=O)NN2CCOCC2)nn(-c2ccccc2Cl)c1-c1ccc(Cl)cc1 |  | 71 nM | 
44 | N#CCc1c(C(=O)N2CCN(c3ccccc3)CC2)nn(-c2ccccc2Cl)c1-c1ccc(Cl)cc1 |  | 13 nM | 
45 | N#CCc1c(C(=O)N2CC[C@@H](OCc3ccc(F)cc3)C2)nn(-c2ccccc2Cl)c1-c1ccc(Cl)cc1 |  | 20 nM | 
46 | CC(=O)C1CCN(C(=O)c2nn(-c3ccccc3Cl)c(-c3ccc(Cl)cc3)c2CC#N)CC1 |  | 199 nM | 
47 | N#CCc1c(C(=O)Nc2ccc(F)cc2)nn(-c2ccccc2Cl)c1-c1ccc(Cl)cc1 | 4.2 | 11 nM | 
48 | N#CCc1c(C(=O)NN2CCCCCC2)nn(-c2ccccc2Cl)c1-c1ccc(Cl)cc1 |  | 0.52 nM | 
49 | COC(=O)c1ccccc1C1CCN(C(=O)c2nn(-c3ccccc3Cl)c(-c3ccc(Cl)cc3)c2CC#N)CC1 |  | 2.2 nM | 
50 | N#CCc1c(C(=O)NCc2ccc(Br)cc2F)nn(-c2ccccc2Cl)c1-c1ccc(Cl)cc1 | 4.5 | 0.51 nM | 
51 | CS(=O)(=O)N1CCC(NC(=O)c2nn(-c3ccccc3Cl)c(-c3ccc(Cl)cc3)c2CC#N)CC1 |  | 31 nM | 
52 | N#CCc1c(C(=O)N[C@@H]2c3ccccc3C[C@@H]2O)nn(-c2ccccc2Cl)c1-c1ccc(Cl)cc1 (single isomer, unassigned) |  | 7.8 nM | 
53 | N#CCc1c(C(=O)N[C@H]2c3ccccc3C[C@H]2O)nn(-c2ccccc2Cl)c1-c1ccc(Cl)cc1 (single isomer, unassigned) |  | 1.7 nM | 
